In ChEMBL document CHEMBL1142569, “Two new hepatoprotective stilbene glycosides from Acer mono leaves” (J Nat Prod, 2005) one finds Activity data, which are given here for ten compounds.

For test [1], the system named is Hepatocyte. In words: Hepatoprotective activity against H2O2-induced hepatotoxicity in Wistar rat hepatocytes assessed as reduction in glutamic pyruvate transaminase release after 1 hr relative to control. Format: functional, cell-based. In a few lines:
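Hepatocytes from male Wistar rats were isolated by collagenase perfusion and cultured for one day after plating. Cells were pretreated with or without compound for 1 h, then exposed to 12 mM H2O2 for 1.5 h. GPT released into the medium was measured by the Reitman-Frankel method. Relative protection (%) = 100 × (H2O2-treated − sample)/(H2O2-treated − unchallenged control). Mean ± SD, n = 3.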

Test [2] concerns Hepatocyte. Briefly: Hepatoprotective activity against H2O2-induced hepatotoxicity in Wistar rat hepatocytes assessed as reduction in glutamic pyruvate transaminase release at 100 uM after 1 hr relative to control. Format: functional, cell-based.

Molecules are shown by their SMILES. Activity calls are given as the source filed them. No cut-off for these calls is given here.

Turning to `O=c1c(O)c(-c2ccc(O)c(O)c2)oc2cc(O)cc(O)c12`, in the test with Hepatocyte [1], the outcome was Active.

Take `C[C@@H]1O[C@@H](Oc2c(-c3ccc(O)c(O)c3)oc3cc(O)cc(O)c3c2=O)[C@H](O)[C@H](O)[C@H]1O`: the result with Hepatocyte [1] was inactive.

Turning to `COc1cc(/C=C/c2ccc(O)cc2)cc(O[C@@H]2O[C@H](CO)[C@@H](O)[C@H](O)[C@H]2O)c1`, in the test on Hepatocyte [1], the result was Active.

In the case of `O=C1C[C@@H](c2ccc(O)cc2)Oc2cc(O)cc(O)c21`, the result in the test on Hepatocyte [1] was inactive.

For the compound `O=c1ccoc2cc(O[C@@H]3O[C@H](CO)[C@@H](O)[C@H](O)[C@H]3O)cc(O)c12`, the result in the test on Hepatocyte [1] was inactive.

As to `COc1cc(/C=C/c2ccc(O)cc2)cc(O[C@@H]2O[C@H](CO[C@@H]3OC[C@](O)(CO)[C@H]3O)[C@@H](O)[C@H](O)[C@H]2O)c1`, the outcome in the test on Hepatocyte [1] was Active.

As for `COc1cc(C2Oc3cc([C@H]4Oc5cc(O)cc(O)c5C(=O)[C@@H]4O)ccc3OC2CO)ccc1O` (stereo not given in full), the outcome in the test on Hepatocyte [2] was Active.

As for `O=C1C[C@@H](c2ccc(O)c(O)c2)Oc2cc(O[C@@H]3O[C@H](CO)[C@@H](O)[C@H](O)[C@H]3O)cc(O)c21`, the result in the test with Hepatocyte [1] was inactive.

On to `O=C1C[C@@H](c2ccc(O)c(O)c2)Oc2cc(O)cc(O)c21`, for which the result in the test with Hepatocyte [1] was inactive.

For the compound `O=C1C[C@@H](c2ccc(O)cc2)Oc2cc(O[C@@H]3O[C@H](CO)[C@@H](O)[C@H](O)[C@H]3O)cc(O)c21`, in the test with Hepatocyte [1], the outcome was inactive.
